# Measured values reported in ChEMBL document CHEMBL1154112, “Parallel synthesis of potent dopaminergic N-phenyltriazole carboxamides applying a novel click chemistry based phenol linker” (Bioorg Med Chem, 2009).
# The source made the active and inactive calls. No cut-off for these calls is given here.
# What was measured:
# [1] = target: T1, D(3) dopamine receptor (Homo sapiens, UniProt P35462); assay: Displacement of [3H]spiperone from human cloned dopamine D3 expressed in CHO cells; assay type: cell-based; parameters: concentration or dose not given beside the values
# Procedure, shortened: (§1)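 Competition binding used membranes from CHO cells expressing human D2long, D2short, D3 or D4.4, with 0.5 nM final [3H]spiperone. Screening was run at 100 nM and 1 nM test compound in triplicate. Ki values come from nonlinear regression, as means of 2–4 experiments each run in triplicate.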
# [2] = target: D(1A) dopamine receptor (Sus scrofa) (UniProt P50130); assay: Displacement of [3H]SCH23390 from pig dopamine D1 receptor
# Procedure, shortened: (§2)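 Porcine striatal membranes were incubated with 0.3 nM [3H]SCH 23390 (Kd 0.95 nM). Protein was measured by Lowry against a BSA standard. Test compounds were screened at 100 nM and 1 nM in triplicate. Ki values were derived by nonlinear regression of competition curves, as means of 2–4 experiments each run in triplicate.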
# [3] = species on record: Sus scrofa; assay: Displacement of [3H]prazosin from pig alpha-1 adrenergic receptor; parameters: concentration or dose not given beside the values
# Procedure, shortened: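 Porcine cortical membranes at 55 µg protein per tube, [3H]prazosin as radioligand (Kd 0.06 nM). Ki obtained by non-linear regression of competition curves, means of 2–4 experiments each run in triplicate; screening run at 10 µM, 100 nM and 1 nM test compound in triplicate.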
# [4] = target: T2, D(2) dopamine receptor (Homo sapiens, UniProt P14416); assay: Displacement of [3H]spiperone from human cloned dopamine D2-short expressed in CHO cells; assay type: cell-based; parameters: concentration or dose not given beside the values; procedure, shortened: as §1
# [5] = target: T3, D(4) dopamine receptor (Homo sapiens, UniProt P21917); assay: Binding affinity to human cloned dopamine D4.4 expressed in CHO cells; assay type: cell-based
# T3 sequence (P21917 whole entry): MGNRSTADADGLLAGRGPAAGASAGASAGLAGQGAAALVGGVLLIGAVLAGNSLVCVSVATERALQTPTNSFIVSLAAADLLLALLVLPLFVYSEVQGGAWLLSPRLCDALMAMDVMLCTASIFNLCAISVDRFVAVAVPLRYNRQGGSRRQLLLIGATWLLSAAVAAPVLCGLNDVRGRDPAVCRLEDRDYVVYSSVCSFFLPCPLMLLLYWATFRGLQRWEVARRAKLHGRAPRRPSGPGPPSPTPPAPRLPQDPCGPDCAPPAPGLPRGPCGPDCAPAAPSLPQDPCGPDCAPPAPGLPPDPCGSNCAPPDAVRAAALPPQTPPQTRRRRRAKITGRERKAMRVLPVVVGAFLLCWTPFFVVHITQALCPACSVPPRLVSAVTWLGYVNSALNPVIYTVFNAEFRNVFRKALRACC
# [6] = target: T2, D(2) dopamine receptor; assay: Binding affinity to human cloned dopamine D2-short expressed in CHO cells; assay type: cell-based; procedure, shortened: as §1
# [7] = Binding affinity to pig alpha-1 adrenergic receptor; parameters: species or system Sus scrofa
# Procedure, shortened: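 Alpha1 binding used porcine cortical membranes with [3H]prazosin (KD 0.06 nM). Protein was measured by Lowry against a BSA standard. Ki came from nonlinear regression of competition curves, as the mean of 2–4 experiments each run in triplicate.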
# [8] = target: T2, D(2) dopamine receptor; assay: Binding affinity to human cloned dopamine D2-long expressed in CHO cells; assay type: cell-based; procedure, shortened: as §1
# [9] = target: D(1A) dopamine receptor (Sus scrofa, UniProt P50130); assay: Binding affinity to pig dopamine D1 receptor; procedure, shortened: as §2
# [10] = target: T1, D(3) dopamine receptor; assay: Binding affinity to human cloned dopamine D3 expressed in CHO cells; assay type: cell-based
# [11] = target: T2, D(2) dopamine receptor; assay: Displacement of [3H]spiperone from human cloned dopamine D2-long expressed in CHO cells; assay type: cell-based; procedure, shortened: as §1
# [12] = target: T4, D(4) dopamine receptor (Homo sapiens) (UniProt P21917); assay: Displacement of [3H]spiperone from human cloned dopamine D4.4 expressed in CHO cells; assay type: cell-based; procedure, shortened: as §1
# T4 sequence (whole entry): T3 sequence (P21917 whole entry)
# T1 sequence (P35462 whole entry): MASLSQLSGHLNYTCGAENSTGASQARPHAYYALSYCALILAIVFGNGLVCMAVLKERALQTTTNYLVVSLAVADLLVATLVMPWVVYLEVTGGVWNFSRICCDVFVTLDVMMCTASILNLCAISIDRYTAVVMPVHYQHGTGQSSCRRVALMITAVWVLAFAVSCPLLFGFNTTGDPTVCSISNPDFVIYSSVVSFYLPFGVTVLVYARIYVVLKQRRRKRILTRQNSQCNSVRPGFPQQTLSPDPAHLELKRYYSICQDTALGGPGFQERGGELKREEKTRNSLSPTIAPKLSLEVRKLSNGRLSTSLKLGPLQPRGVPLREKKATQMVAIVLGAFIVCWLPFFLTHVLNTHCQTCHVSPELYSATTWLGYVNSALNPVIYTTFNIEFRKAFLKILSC
# T2 sequence (P14416 whole entry): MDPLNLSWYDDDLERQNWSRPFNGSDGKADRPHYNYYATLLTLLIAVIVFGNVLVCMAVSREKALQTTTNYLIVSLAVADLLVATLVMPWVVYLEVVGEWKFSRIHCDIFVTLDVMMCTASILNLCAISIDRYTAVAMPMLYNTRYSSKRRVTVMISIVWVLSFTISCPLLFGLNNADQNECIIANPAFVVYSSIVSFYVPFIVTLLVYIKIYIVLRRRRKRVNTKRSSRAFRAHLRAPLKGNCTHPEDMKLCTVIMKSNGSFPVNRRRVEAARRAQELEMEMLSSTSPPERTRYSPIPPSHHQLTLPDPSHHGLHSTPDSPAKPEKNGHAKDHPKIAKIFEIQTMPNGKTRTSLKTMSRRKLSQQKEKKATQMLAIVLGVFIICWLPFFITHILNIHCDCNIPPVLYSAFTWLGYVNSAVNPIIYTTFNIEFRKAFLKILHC
# Chain of D(1A) dopamine receptor (P50130 whole entry): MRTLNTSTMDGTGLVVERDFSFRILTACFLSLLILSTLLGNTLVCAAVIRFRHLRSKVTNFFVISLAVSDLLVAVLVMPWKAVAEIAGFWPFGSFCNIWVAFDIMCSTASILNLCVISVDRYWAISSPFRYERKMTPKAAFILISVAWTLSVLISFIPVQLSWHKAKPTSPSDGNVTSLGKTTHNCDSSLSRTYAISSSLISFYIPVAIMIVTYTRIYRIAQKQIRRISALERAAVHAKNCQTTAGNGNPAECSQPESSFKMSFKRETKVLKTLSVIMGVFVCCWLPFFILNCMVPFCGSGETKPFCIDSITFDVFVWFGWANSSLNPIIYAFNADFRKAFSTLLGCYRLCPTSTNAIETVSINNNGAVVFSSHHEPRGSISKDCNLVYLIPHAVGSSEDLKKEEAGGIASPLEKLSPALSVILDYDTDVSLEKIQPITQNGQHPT
# Chain of D(1A) dopamine receptor (Sus scrofa) (P50130 whole entry): as above
Activity [1],Activity [2],Activity [3],Activity [4],Ki [5],Ki [6],Ki [7],Ki [8],Ki [9],Ki [10],Activity [11],Activity [12],Compound
46%,inactive,72%,33%,–,–,–,–,–,–,–,–,COc1ccc(-n2cc(CCCC(=O)NCCCCN3CCN(c4ccccc4OC)CC3)nn2)cc1
–,inactive,43%,–,–,–,–,–,–,–,–,–,COc1ccccc1N1CCN(CCNC(=O)CCCc2cn(-c3ccc([N+](=O)[O-])cc3)nn2)CC1
38%,inactive,58%,–,–,–,–,–,–,–,–,–,COc1ccc(-n2cc(CCCC(=O)NCCCCN3CCN(c4ccccc4Cl)CC3)nn2)cc1
–,inactive,56%,–,–,–,–,–,–,–,–,–,COc1ccc(-n2cc(C(=O)NCCN3CCN(c4ccccc4OC)CC3)nn2)cc1
42%,inactive,–,–,–,–,–,–,–,–,–,41%,COc1ccc(-n2cc(CCCC(=O)NCCN3CCN(c4cccc(Cl)c4Cl)CC3)nn2)cc1
–,inactive,56%,–,–,–,–,–,–,–,–,–,COc1ccc(-n2cc(CCCC(=O)NCCN3CCN(c4ccccc4OC)CC3)nn2)cc1
57%,inactive,64%,–,–,–,–,–,–,–,–,–,COc1ccc(-n2cc(C(=O)NCCCCN3CCN(c4ccccc4OC)CC3)nn2)cc1

# Continued, compound first:
Compound,Activity [1],Activity [2],Activity [3],Activity [4],Ki [5],Ki [6],Ki [7],Ki [8],Ki [9],Ki [10],Activity [11],Activity [12]
O=C(CCCc1cn(-c2ccc([N+](=O)[O-])cc2)nn1)NCCCCN1CCN(c2ccccc2Cl)CC1,51%,inactive,64%,–,–,–,–,–,–,–,–,–
COc1ccc(-n2cc(CCCC(=O)NCCCCN3CCN(c4cccc(Cl)c4Cl)CC3)nn2)cc1,71%,inactive,–,43%,200 nM,42 nM,42 nM,120 nM,1800 nM,9.3 nM,–,–
COc1ccc(-n2cc(C(=O)NCCCCN3CCN(c4cccc(Cl)c4Cl)CC3)nn2)cc1,76%,inactive,–,–,320 nM,68 nM,46 nM,44 nM,1700 nM,4.9 nM,–,–
O=C(NCCN1CCN(c2cccc(Cl)c2Cl)CC1)c1cn(-c2ccc([N+](=O)[O-])cc2)nn1,52%,inactive,47%,–,–,–,–,–,–,–,–,–
O=C(NCCCCN1CCN(c2cccc(Cl)c2Cl)CC1)c1cn(-c2ccc([N+](=O)[O-])cc2)nn1,95%,inactive,48%,53%,280 nM,53 nM,17 nM,49 nM,810 nM,1 nM,33%,–
COc1ccccc1N1CCN(CCCCNC(=O)CCCc2cn(-c3ccc([N+](=O)[O-])cc3)nn2)CC1,51%,inactive,83%,52%,–,–,–,–,–,–,39%,–
COc1ccc(-n2cc(C(=O)NCCN3CCN(c4cccc(Cl)c4Cl)CC3)nn2)cc1,40%,inactive,39%,–,–,–,–,–,–,–,–,–
COc1ccccc1N1CCN(CCCCNC(=O)c2cn(-c3ccc([N+](=O)[O-])cc3)nn2)CC1,58%,inactive,73%,38%,–,–,–,–,–,–,–,–
COc1ccc(-n2cc(C(=O)NCCCCN3CCN(c4ccccc4Cl)CC3)nn2)cc1,58%,inactive,55%,–,–,–,–,–,–,–,–,–
O=C(NCCCCN1CCN(c2ccccc2Cl)CC1)c1cn(-c2ccc([N+](=O)[O-])cc2)nn1,61%,inactive,61%,–,–,–,–,–,–,–,–,–
O=C(CCCc1cn(-c2ccc([N+](=O)[O-])cc2)nn1)NCCN1CCN(c2cccc(Cl)c2Cl)CC1,39%,inactive,–,–,–,–,–,–,–,–,–,37%
COc1ccccc1N1CCN(CCNC(=O)c2cn(-c3ccc([N+](=O)[O-])cc3)nn2)CC1,–,inactive,80%,–,140 nM,470 nM,6.5 nM,750 nM,4100 nM,4.9 nM,–,–
O=C(CCCc1cn(-c2ccc([N+](=O)[O-])cc2)nn1)NCCCCN1CCN(c2cccc(Cl)c2Cl)CC1,76%,inactive,–,43%,240 nM,47 nM,28 nM,83 nM,2200 nM,5.7 nM,–,–
